Bioassay records as filed in PubChem BioAssay.
TRPC6 inhibitor = inhibitors of mouse TRPC6 channel | Q61143 | HEK293-TRPC6, membrane potential dye, ACh-evoked depolarization; hits give low values | 310,000 compounds, 1.1% hits | B-score at 10 µM;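 active = B-score under library mean minus 3 SD, initial fluorescence not abnormally high, positive integrated signal ratio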;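 also: B-score derived from integrated fluorescence ratio over the kinetic read; more negative B-score means stronger inhibition of depolarization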
TRPC4 agonist = activators of mouse TRPC4 channel; Q9QUQ5; HEK293 TRPC4beta/mu-opioid, Fluo4 calcium fluorescence; hits give high values; B-score at 10 µM; 310,000 compounds, 0.49% hits;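 active = B-score above 5 SD of library B-scores, and initial fluorescence ratio not above library mean plus 5 SD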;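 also: positive B-score marks a calcium rise read as TRPC4 activation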
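Material: HEK293 stable line with TRPC4beta plus mu-opioid receptor; technique: Fluo4 calcium-sensitive dye fluorescence, kinetic, 1 Hz baseline; timing: Fluo4 dye loading 45 min at room temperature, 110 s recording; controls: assay buffer as low control, maximal DAMGO as high control; read-out: integrated baseline-normalised fluorescence ratio, converted to per-well B score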
TRPC4 inh = TRPC4 (mouse) channel inhibition. 300,000 compounds, 0.39% hits. HEK293 TRPC4beta/mu-opioid, DAMGO-evoked Fluo4 calcium flux; hits give low values. Q9QUQ5. B-score at 10 µM;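 active = B-score over 3 SD under the library average, no early fluorescence shift, positive overall ratio signal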
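material = TRPC4beta/mu-opioid receptor HEK293 cell line | probe or stimulus = sequential submaximal and maximal DAMGO stimulation | compound dosing = one concentration per compound | measured by = Fluo4 Ca2+ flux fluorescence | evaluation = integrated fluorescence ratio relative to baseline, converted to per-well B score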
Kir21 inh = blocks the mouse Kir2.1 inward-rectifier potassium channel. HEK293-Kir2.1, FluxOR thallium flux fluorescence; hits give low values. B-score at 10 µM. 310,000 compounds, 0.85% hits. AID 1672;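 active = fluorescence ratio B-score at or below minus 3 SD of library scores, with starting-brightness B-score within 2 SD, cut at about -4.2 in these data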;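 also: channel flux triggered by added potassium and thallium sulfate stimulus; B-score of peak minus minimum fluorescence over baseline after thallium stimulus; more negative B-score means stronger Kir2.1 block with less thallium influx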
TRPC6 act = mouse TRPC6 channel activation. AID 2550. Q61143. 310,000 compounds, 0.13% hits. B-score at 10 µM. HEK293-TRPC6 membrane potential dye fluorescence; hits give high values;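 active = B-score of the integrated fluorescence ratio above library mean plus 3 SD, and starting fluorescence ratio within library mean plus 5 SD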;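 also: higher score means more depolarization so channel activation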
TRPC4 PAM = allosteric potentiators of mouse TRPC4 channel; HEK293 TRPC4beta/mu-opioid, DAMGO EC20, Fluo-4 Ca2+ flux; hits give high values; B-score at 10 µM; 310,000 compounds, 0.42% hits; AID 2227;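 active = B-score of calcium response area above 5 SD of library B-scores, with initial fluorescence ratio within 5 SD of library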;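 also: B-score of integrated fluorescence ratio over time as area under calcium response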
* = called active by the depositor; i = inactive; / = no result given; ! = not active in a repeat. Rows were chosen to be rich in hits. Some 3% of all compounds tested hit in one or more screens of this group.

SMILES	TRPC6 inhibitor	TRPC4 agonist	TRPC4 inh	Kir21 inh	TRPC6 act	TRPC4 PAM
Cc1ccc(OCC(=O)NNC(=S)NC(=O)c2ccc(Br)o2)c(C)c1	i	69*	-6*	-0.27	i	20*
Cc1cc(NC(=O)CSc2ncnc3sc(C)c(C)c23)no1	i	i	i	-0.88	i	i
CN(CC(=O)Nc1ccccc1Oc1ccccc1)Cc1ccccc1F	i	i	i	-5.1*	i	i
Cc1ccc(Cn2c(CN(C)Cc3ccccc3)nc3c2c(=O)n(C)c(=O)n3C)cc1	i	i	i	-1.6	i	10*
Oc1ccc(-c2[nH]ncc2-c2cnn(-c3ccccc3)c2)c(O)c1	i	i	-5*	0	i	i
Cn1c(N)c(Br)c(-c2ccc(F)cc2)c(C#N)c1=O	i	i	-5*	-0.02	i	i
Cc1ccc(S(=O)(=O)NC(=O)N2CCN(Cc3c(F)cccc3Cl)CC2)cc1	i	i	i	-0.29	i	21*
CCOc1cc(/C=C2\C(=N)N3N=CSC3=NC2=O)ccc1OS(=O)(=O)c1ccccc1	i	i	-6*	-5*	i	i
COc1ccc(OCCNC2CCCC2)cc1	i	i	i	1.1	i	i
N=c1c2c3c(sc2ncn1Cc1ccco1)CCCCC3	i	i	i	-0.42	i	i
CC1CN(S(=O)(=O)c2cccc(C(F)(F)F)c2)CC(C)O1 (stereo unspecified)	i	i	i	-4.4*	i	i
COc1ccc(-c2sc(Nc3ccccc3)n[n+]2-c2ccc(F)cc2)cc1Br	i	i	i	-1	i	i
CC(OCCN1CCCC1)(c1ccc(F)cc1)c1ccc(F)cc1	i	i	i	-3	i	i
CCCN(CCC)C(=O)Cc1coc2ccc3ccccc3c12	i	i	i	-4.5*	i	10*
O=C(Nc1nc2ccccc2[nH]1)c1cccs1	i	i	i	1.1	i	i
Cc1cccc(N2CCN(C(=O)CCCCCn3c(=S)[nH]c4ccc(N5CCOCC5)cc4c3=O)CC2)c1C	i	i	i	1.6	i	i
CN(C)CCCN(C(=O)CCc1ccccc1)c1nc2ccc(Cl)cc2s1	i	i	i	0.13	i	i
CC1CC(C)CN(CCCNC(=O)c2ccc(N3CCCC3=O)cc2)C1 (stereo unspecified)	i	i	i	-0.68	i	25*
CCOC(=O)CSc1nc2c(sc(=S)n2-c2ccccc2OC)c(=O)n1Cc1ccco1	-5.7*	i	-5*	1.2	i	i
O=c1[nH]ncc(N2CCCCC2)c1Cl	i	i	i	1.1	i	i
CCN(CC)S(=O)(=O)c1cccc(NC(=O)CN(C)C2CCCCC2)c1	i	i	i	-0.97	i	i
CN(C)CCCNc1ncnc2c1cnn2-c1ccccc1	i	i	i	-1.3	i	25*
Cc1c(C(=O)NC(=S)Nc2ccccc2N2CCCC2)cccc1[N+](=O)[O-]	i	i	i	0.09	i	13*
CN(C)c1cccc(C(=O)OCC(=O)NC2CCCC2)c1	i	i	i	-0.26	i	i
CCCCN(CC)CCNC(=O)c1cc2c(C)nc3ccccc3c2o1	i	138*	i	0.7	i	i
SMILES	TRPC6 inhibitor	TRPC4 agonist	TRPC4 inh	Kir21 inh	TRPC6 act	TRPC4 PAM
CCCOc1ccc(OCCOCCN2CCc3ccccc3C2)cc1	i	i	i	-10*	i	i
NC(N)=N/N=C/c1ccc2cccc(OCc3ccccc3)c2n1	i	i	i	-5.3*	i	i
COCCN(C(=O)c1ccc(-c2ccc(Cl)cc2)o1)c1c(N)n(Cc2ccccc2)c(=O)[nH]c1=O	i	i	i	1.2	i	i
C#CCNC(=O)C1=C[C@@H](c2ccc(C(F)(F)F)cc2)[C@H](CCCO)[C@@H](OCC)O1	i	i	i	1.3	i	i
CC(=O)NC12CC3CC(C1)CC(C(=O)N1CCN(S(=O)(=O)c4cccc(C(F)(F)F)c4)CC1)(C3)C2	i	i	i	1.4	i	i
CCN(CC)C(=O)NC1CC2CCCC(C1)N2Cc1ccccc1 (stereo unspecified)	i	i	i	0.02	i	i
O=C(NCCCn1ccnc1)/C(=C\c1ccc(Br)cc1)NC(=O)c1ccccc1F	i	i	i	-1.5	i	i
Clc1cccc2c1Sc1ccccc1CC2N1CCNCC1 (stereo unspecified)	i	i	i	-9.7*	i	i
COc1ccc(C(CNC(=O)c2cc(C)on2)N(C)C)cc1 (stereo unspecified)	i	84*	i	0	i	i
CCC(C(=O)NCCCN(CC)Cc1ccccc1)n1nc(C)c2sc3ccccc3c2c1=O (stereo unspecified)	i	i	i	-9.5*	i	i
O=C(COc1ccc(S(=O)(=O)N2CCc3ccccc32)cc1Cl)NCc1ccccn1	i	i	i	-5.2*	i	i
COc1ccc(N2CCN(S(=O)(=O)CCNC(=O)/C=C/c3ccc4c(c3)OCO4)CC2)cc1	i	i	i	0.18	i	i
CC1CCN(CCCNC(=O)c2ccc(CSCc3cccc(Cl)c3)o2)CC1	i	i	i	-6.7*	i	i
CCOc1cc(CNCCCN2CCOCC2)cc(Br)c1OCc1ccccc1Cl	i	i	-7*	-6.3*	i	i
COC(=O)C1=C(C)N(Cc2ccccc2)C(=O)N[C@H]1c1ccccc1	i	i	i	-0.17	i	i
COC(=O)C(NC(=O)c1ccccc1)(Nc1nc(C)cs1)C(F)(F)F (stereo unspecified)	i	i	i	0.15	i	i
COc1ccc2c(c1)N(S(=O)(=O)c1ccccc1)CCC2=O	i	i	i	-6.5*	i	i
O=c1c2cc(Cl)ccc2nc(-c2ccc([N+](=O)[O-])cc2)n1O	i	45*	i	-0.1	i	i
